Results on 35 molecules are retold here after ChEMBL document CHEMBL4814000, “Discovery of β-carboline-(phenylsulfonyl)furoxan hybrids as potential anti-breast cancer agents” (Bioorg Med Chem Lett, 2021).

Experiment [1] relates to MCF7. Description: Antiproliferative activity against human MCF7 cells assessed as reduction in cell viability incubated for 72 hrs by CCK-8 assay. The class given is functional, cell-based. The conditions noted are these: MCF7, 72 h. The method, boiled down:
(§1)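 CCK-8 viability assay on MCF-7 or MDA-MB-231 cells after 72 h compound exposure; IC50 taken as half inhibitory concentration, reported as mean ± SD of three independent experiments.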

The test system of experiment [2] is MDA-MB-231. The experiment can be described thus: Antiproliferative activity against human MDA-MB-231 cells assessed as reduction in cell viability incubated for 72 hrs by CCK-8 assay. In kind it is functional, cell-based. The settings on record: MDA-MB-231, 72 h. Summed up:
as §1
For orientation: Formazan colour is commonly taken as a measure of viable cells.

A short description of experiment [3]: Nitric oxide releasing activity assessed as amount of NO release measured up to 24 hrs by Griess assay. In kind it is functional. The conditions noted are these: time hrs <=24. The method, boiled down: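 Griess assay measuring NO released by compounds in vitro over time; values are averages of three independent experiments.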
(In general: Griess reagent forms a coloured azo dye with nitrite.)

Active and inactive are the calls of the source. No cut-off for these calls is given here. A value given as a limit tells only on which side of the number the result lay.

On to `Cc1nc(C(=O)OCCOc2no[n+]([O-])c2S(=O)(=O)c2ccccc2)cc2c1[nH]c1ccccc12`, for which the IC50 is 4.58 µM in experiment [1] and 7.46 µM in experiment [2].
In the case of `O=C(O)c1cc2c(cn1)[nH]c1ccccc12`, the IC50 in experiment [1] and in experiment [2] was over 30 µM each time.
As to `COc1ccc(-c2nc(C(=O)N3CCN(CCOc4no[n+]([O-])c4S(=O)(=O)c4ccccc4)CC3)cc3c2[nH]c2ccccc23)cc1`, the values for the IC50 in experiment [1] and in experiment [2] were 1.33 µM and 0.92 µM, respectively. Besides, in experiment [3], the outcome was Active.
For `Cc1nc(C(=O)OCCCCOc2no[n+]([O-])c2S(=O)(=O)c2ccccc2)cc2c1[nH]c1ccccc12`, the IC50 in experiment [1] is 4.28 µM; in experiment [2] it was 4.54 µM.
As to `Cc1nc(C(=O)N2CCN(CCOc3no[n+]([O-])c3S(=O)(=O)c3ccccc3)CC2)cc2c1[nH]c1ccccc12`, the IC50 in experiment [1] was determined as 3.29 µM; in experiment [2], 3.47 µM.
In the case of `Cc1nc(C(=O)O)cc2c1[nH]c1ccccc12` [HARMAN-3-CARBOXYLIC ACID], the concentration for half-maximal inhibition (IC50) in experiment [1] stood at 19.2 µM; in experiment [2], 22.6 µM.
As for `COc1cccc2c1C(=O)c1c(O)c3c(c(O)c1C2=O)C[C@@](O)(C(=O)CO)C[C@@H]3O[C@H]1C[C@H](N)[C@H](O)[C@H](C)O1` [DOXORUBICIN], in experiment [2], the IC50 was found to be 2.86 µM.
Take `COc1ccc(-c2nc(C(=O)OCCCCCCOc3no[n+]([O-])c3S(=O)(=O)c3ccccc3)cc3c2[nH]c2ccccc23)cc1`: the IC50 came out at 5.36 µM in experiment [1] and 2.98 µM in experiment [2]. Besides, in experiment [3], the outcome was Active.
For the molecule `Cc1nc(C(=O)OCCOCCOc2no[n+]([O-])c2S(=O)(=O)c2ccccc2)cc2c1[nH]c1ccccc12`, the 50% inhibitory concentration (IC50) came out at 5.89 µM in experiment [1] and 7.67 µM in experiment [2].
Consider `O=C(OCCOc1no[n+]([O-])c1S(=O)(=O)c1ccccc1)c1cc2c(cn1)[nH]c1ccccc12`, for which the figures for the concentration for half-maximal inhibition (IC50) in experiment [1] and in experiment [2] were 11.5 µM and 9.56 µM, respectively.
In the case of `O=C(NCCCOc1no[n+]([O-])c1S(=O)(=O)c1ccccc1)c1cc2c(cn1)[nH]c1ccccc12`, the results for the IC50 in experiment [1] and in experiment [2] were 4.64 µM and 7.5 µM, respectively.
On to `O=C(OCCOCCOc1no[n+]([O-])c1S(=O)(=O)c1ccccc1)c1cc2c(cn1)[nH]c1ccccc12`, for which the values for the IC50 in experiment [1] and in experiment [2] were 19 µM and 15.8 µM, respectively.
Consider `O=C(OCCCOc1no[n+]([O-])c1S(=O)(=O)c1ccccc1)c1cc2c(cn1)[nH]c1ccccc12`, for which the IC50 came to 4.64 µM in experiment [1] and 7.96 µM in experiment [2].
In the same order, the values of `Cc1nc(C(=O)NCCOc2no[n+]([O-])c2S(=O)(=O)c2ccccc2)cc2c1[nH]c1ccccc12` are 4.96 µM and 3.84 µM.
Take `Cc1nc(C(=O)OCCCCCCOc2no[n+]([O-])c2S(=O)(=O)c2ccccc2)cc2c1[nH]c1ccccc12`: the figures for the IC50 in experiment [1] and in experiment [2] were 6.85 µM and 5.75 µM, respectively.
For `O=C(OCCCCOc1no[n+]([O-])c1S(=O)(=O)c1ccccc1)c1cc2c(cn1)[nH]c1ccccc12`, the IC50 in experiment [1] worked out at 9.57 µM; in experiment [2], 12.5 µM.
Taken in the same sequence, the figures for `CC(CNC(=O)c1cc2c(cn1)[nH]c1ccccc12)Oc1no[n+]([O-])c1S(=O)(=O)c1ccccc1` (centres undefined) were 6.94 µM and 5.97 µM.
Taken in the same sequence, the figures for `COc1ccc(-c2nc(C(=O)O)cc3c2[nH]c2ccccc23)cc1` were 14.3 µM and 12.6 µM.
In the case of `O=C(OCC#CCOc1no[n+]([O-])c1S(=O)(=O)c1ccccc1)c1cc2c(cn1)[nH]c1ccccc12`, the half-inhibitory concentration (IC50) amounted to 5.27 µM in experiment [1] and 5.89 µM in experiment [2].
Taken in the same sequence, the figures for `COc1ccc(-c2nc(C(=O)OCC#CCOc3no[n+]([O-])c3S(=O)(=O)c3ccccc3)cc3c2[nH]c2ccccc23)cc1` were 2.35 µM and 1.16 µM.
With `Cc1nc(C(=O)NCCCOc2no[n+]([O-])c2S(=O)(=O)c2ccccc2)cc2c1[nH]c1ccccc12`, the IC50 in experiment [1] is 2.97 µM; in experiment [2], 1.62 µM.
As for `COc1ccc2c(c1)[nH]c1c(C)nccc12` [HARMINE], the results for the IC50 in experiment [1] and in experiment [2] were 16.9 µM and 21.9 µM, respectively.
On to `O=C(OCCCCCCOc1no[n+]([O-])c1S(=O)(=O)c1ccccc1)c1cc2c(cn1)[nH]c1ccccc12`, for which the IC50 was found to be 13.7 µM in experiment [1] and 8.87 µM in experiment [2].
For `O=C(c1cc2c(cn1)[nH]c1ccccc12)N1CCN(CCOc2no[n+]([O-])c2S(=O)(=O)c2ccccc2)CC1`, the IC50 in experiment [1] worked out at 8.28 µM; in experiment [2], 6.83 µM.
Consider `COc1ccc(-c2nc(C(=O)NCC(C)Oc3no[n+]([O-])c3S(=O)(=O)c3ccccc3)cc3c2[nH]c2ccccc23)cc1` (centres undefined), for which the IC50 in experiment [1] worked out at 1.56 µM; in experiment [2], 2.27 µM. Also, in experiment [3], the outcome was Active.
With `Cc1nc(C(=O)OCC#CCOc2no[n+]([O-])c2S(=O)(=O)c2ccccc2)cc2c1[nH]c1ccccc12`, the results for the IC50 in experiment [1] and in experiment [2] were 8.86 µM and 6.91 µM, respectively.
In the same order, the values of `COc1ccc(-c2nc(C(=O)OCCCOc3no[n+]([O-])c3S(=O)(=O)c3ccccc3)cc3c2[nH]c2ccccc23)cc1` are 3.49 µM and 2.86 µM.
In the case of `O=S(=O)(c1ccccc1)c1no[n+]([O-])c1S(=O)(=O)c1ccccc1`, the IC50 in experiment [1] is 3.92 µM; in experiment [2], 4.84 µM.
In the same order, the values of `Cc1nc(C(=O)OCCCOc2no[n+]([O-])c2S(=O)(=O)c2ccccc2)cc2c1[nH]c1ccccc12` are 4.88 µM and 2.24 µM.
In the same order, the values of `Cc1nc(C(=O)NCC(C)Oc2no[n+]([O-])c2S(=O)(=O)c2ccccc2)cc2c1[nH]c1ccccc12` (centres undefined) are 3.8 µM and 2.2 µM.
Consider `COc1ccc(-c2nc(C(=O)NCCOc3no[n+]([O-])c3S(=O)(=O)c3ccccc3)cc3c2[nH]c2ccccc23)cc1`, for which the IC50 in experiment [1] came to 1.45 µM; in experiment [2], 0.87 µM. Also, the outcome in experiment [3] was Active.
For the molecule `COc1ccc(-c2nc(C(=O)OCCCCOc3no[n+]([O-])c3S(=O)(=O)c3ccccc3)cc3c2[nH]c2ccccc23)cc1`, the values for the IC50 in experiment [1] and in experiment [2] were 2.92 µM and 4.26 µM, respectively.
Take `COc1ccc(-c2nc(C(=O)OCCOc3no[n+]([O-])c3S(=O)(=O)c3ccccc3)cc3c2[nH]c2ccccc23)cc1`: the half-maximal inhibitory concentration (IC50) in experiment [1] worked out at 4.8 µM; in experiment [2], 3.59 µM. Also, the outcome in experiment [3] was Active.
With `O=C(NCCOc1no[n+]([O-])c1S(=O)(=O)c1ccccc1)c1cc2c(cn1)[nH]c1ccccc12`, the IC50 in experiment [1] worked out at 7.53 µM; in experiment [2], 6.75 µM.
Taken in the same sequence, the figures for `COc1ccc(-c2nc(C(=O)OCCOCCOc3no[n+]([O-])c3S(=O)(=O)c3ccccc3)cc3c2[nH]c2ccccc23)cc1` were 3.92 µM and 2.53 µM.

A word on the IC50: it is the point on the concentration scale where inhibition reaches its midpoint.
